The source made the active and inactive calls. The calls are words filed in the database; no cut-off is given here.
Assays:
[1] = target: T1, M-phase inducer phosphatase 2 (Homo sapiens) (UniProt P30305); experiment: Inhibition of N-terminal His6-tagged human CDC25B (377 to 550 residues) expressed in Escherichia coli BL21(DE3) cells assessed as reduction in Vmax using OMFP as substrate by double reciprocal Lineweaver-Burk plot analysis
T1 sequence (whole entry): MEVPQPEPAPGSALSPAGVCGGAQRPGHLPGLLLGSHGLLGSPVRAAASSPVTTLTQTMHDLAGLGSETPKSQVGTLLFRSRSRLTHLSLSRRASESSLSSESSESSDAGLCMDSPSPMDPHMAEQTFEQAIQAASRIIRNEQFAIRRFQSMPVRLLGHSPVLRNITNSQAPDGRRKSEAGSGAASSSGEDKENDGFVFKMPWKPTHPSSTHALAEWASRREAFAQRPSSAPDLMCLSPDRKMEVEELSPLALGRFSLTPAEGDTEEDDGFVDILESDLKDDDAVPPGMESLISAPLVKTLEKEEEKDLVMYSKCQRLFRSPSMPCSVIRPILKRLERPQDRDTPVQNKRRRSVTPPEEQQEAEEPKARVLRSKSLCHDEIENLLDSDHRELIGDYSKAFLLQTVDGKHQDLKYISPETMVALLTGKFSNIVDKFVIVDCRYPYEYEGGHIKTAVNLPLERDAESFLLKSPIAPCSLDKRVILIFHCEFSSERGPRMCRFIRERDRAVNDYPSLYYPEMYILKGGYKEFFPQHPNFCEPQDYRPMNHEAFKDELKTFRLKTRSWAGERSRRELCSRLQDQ
Summary of the method: (§1)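 Recombinant CDC25 form (15–25 nM) in 20 mM Tris-HCl pH 7.8, 0.5 mM TCEP, 1% (v/v) DMSO, with or without inhibitor. Reaction started with 0.5–25 µM OMFP; O-methylfluorescein formation followed continuously at 30°C (ex 485/em 530 nm). Initial rates (AU/min) analysed in Lineweaver-Burk plots for Vmax, KM and mechanism; Ki averaged from at least three independent experiments, only roughly estimated for mixed inhibition.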

[2] = system: A-375; experiment: Induction of cell cycle arrest in human A375 cells assessed as decrease in accumulation at G0/G1 phase at 10 uM after 8 hrs by propidium iodide staining based flow cytometric method; format: functional
Summary of the method: (§2)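 Seeded at 3×10^5 cells/well for 24 h at 37°C, then exposed to 10 µM inhibitor or 0.5% (v/v) DMSO for 8 or 16 h. Trypsin-harvested, fixed in cold 70% ethanol at -20°C for 1 h, stained 30 min at 4°C with 50 µg/mL PI in non-lysis solution. Phase distribution (sub-G1, G0/G1, S, G2/M) read by FACScan; triplicate experiments, mean ± SE.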

[3] = target: T2, M-phase inducer phosphatase 2 (Homo sapiens, UniProt P30305); experiment: Uncompetitive inhibition of N-terminal His6-tagged human CDC25B (377 to 550 residues) expressed in Escherichia coli BL21(DE3) cells using OMFP as substrate by double reciprocal Lineweaver-Burk plot analysis; summary of the method: as §1
T2 sequence (P30305 whole entry): T1 sequence (whole entry)

[4] = system: A-375; experiment: Induction of cell cycle arrest in human A375 cells assessed as increase in accumulation at G2/M phase at 10 uM after 8 hrs by propidium iodide staining based flow cytometric method; format: functional; summary of the method: as §2
[5] = system: A2058; experiment: Induction of cell cycle arrest in human A2058 cells assessed as increase in accumulation at G2/M phase at 10 uM after 8 hrs by propidium iodide staining based flow cytometric method; format: functional; summary of the method: as §2
[6] = system: A2058; experiment: Induction of cell cycle arrest in human A2058 cells assessed as decrease in accumulation at G0/G1 phase at 10 uM after 8 hrs by propidium iodide staining based flow cytometric method; format: functional; summary of the method: as §2
[7] = target: T1, M-phase inducer phosphatase 2 (Homo sapiens); experiment: Inhibition of CDC25B in human A2058 cells assessed as increase in phosphorylated cdk1 level at 10 uM after 8 hrs by Western blot analysis; format: cell-based
Summary of the method: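 After 24 h at 3×10^5 cells, 8 h treatment with 10 µM inhibitor or 0.5% DMSO. Lysis in ice-cold modified RIPA with Na3VO4, NaF and protease inhibitors; Bradford-normalised equal protein on 12% SDS-PAGE. Rabbit polyclonal anti-p-Cdk1 overnight at 4°C, HRP secondary, ECL detection; β-actin loading control.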

[8] = system: A2058; experiment: Cytotoxicity against human A2058 cells at 5 uM after 48 hrs by MTT assay; format: functional, cell-based
Summary of the method: (§3)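 Cells seeded at 4×10^4/well, treated 24 h after plating with inhibitor or 0.5% (v/v) DMSO vehicle for 24, 48 or 72 h. MTT added, 3 h at 37°C under 5% CO2, formazan solubilised, absorbance at 570 nm. Viability in arbitrary units, mean ± SE of at least three independent experiments versus control. Cells grown in DMEM/10% FBS at 37°C, 5% CO2; BJ-5ta cultured in 4:1 DMEM/Medium 199 with hygromycin B.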

[9] = system: A2058; experiment: Induction of cell cycle arrest in human A2058 cells assessed as increase in accumulation at subG1 phase at 10 uM after 16 hrs by propidium iodide staining based flow cytometric method; format: functional; summary of the method: as §2
[10] = system: A-375; experiment: Induction of cell cycle arrest in human A375 cells assessed as decrease in accumulation at G0/G1 phase at 10 uM after 16 hrs by propidium iodide staining based flow cytometric method; format: functional; summary of the method: as §2
[11] = target: T3, M-phase inducer phosphatase 3 (Homo sapiens, UniProt P30307); experiment: Inhibition of N-terminal His6-tagged human CDC25C (280 to 454 residues) expressed in Escherichia coli BL21(DE3) cells using OMFP as substrate by double reciprocal Lineweaver-Burk plot analysis; summary of the method: as §1
T3 sequence (P30307 whole entry): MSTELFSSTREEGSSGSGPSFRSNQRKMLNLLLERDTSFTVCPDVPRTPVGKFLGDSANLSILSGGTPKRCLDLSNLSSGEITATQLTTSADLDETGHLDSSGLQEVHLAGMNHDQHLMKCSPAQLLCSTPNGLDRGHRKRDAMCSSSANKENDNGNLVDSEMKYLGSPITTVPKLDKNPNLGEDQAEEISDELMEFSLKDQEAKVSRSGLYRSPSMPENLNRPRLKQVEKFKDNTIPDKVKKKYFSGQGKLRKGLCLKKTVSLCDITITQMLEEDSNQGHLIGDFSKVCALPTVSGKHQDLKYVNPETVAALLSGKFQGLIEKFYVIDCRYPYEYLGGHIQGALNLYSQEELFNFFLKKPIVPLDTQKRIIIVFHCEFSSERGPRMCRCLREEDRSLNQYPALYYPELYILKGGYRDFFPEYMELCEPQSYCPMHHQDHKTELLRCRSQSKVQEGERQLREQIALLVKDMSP

[12] = system: A-375; experiment: Induction of cell cycle arrest in human A375 cells assessed as increase in accumulation at G2/M phase at 10 uM after 16 hrs by propidium iodide staining based flow cytometric method; format: functional; summary of the method: as §2
[13] = system: A2058; experiment: Cytotoxicity against human A2058 cells at 2.5 uM after 72 hrs by MTT assay; format: functional, cell-based; summary of the method: as §3
[14] = system: A-375; experiment: Inhibition of colony formation in human A375 cells at 0.625 to 10 uM after 10 days by crystal violet staining based assay; format: functional, cell-based
Summary of the method: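 Seeded in duplicate at 4×10^2 cells/well; after 2–3 days treated with 0.5% (v/v) DMSO or 0.625–10 µM inhibitor for 10 days at 37°C. Stained 1 h with 1% crystal violet in 50% ethanol; colonies of ≥50 cells counted, expressed as percentage, mean ± SE of at least three experiments.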

CCOC(=O)c1cccc(Nc2cc(OC)cc3ccccc23)c1
inhibition [1]: Active
Activity [2]: Active
Ki [3]: 8.5 µM
Activity [4]: Active
Activity [5]: Active
Activity [6]: Active
inhibition [7]: Active
Activity [8]: Active
Activity [9]: inactive
Activity [10]: Active
Ki [11]: 1.9 µM
Activity [12]: inactive
Activity [13]: Active
inhibition [14]: Active
